Rows were chosen to be rich in hits. Some 2.1% of all compounds tested hit in one or more screens of this group.
Insulin prom up: MIN6 insulin promoter up-regulation; MIN6 insulin promoter-GFP reporter, high-content imaging; active compounds read high; z-score at 5 µM; 0.3% of 190,000 active; AID 1625;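 active means z-score above 3 at 5 µM with at least 500 cells counted in the well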
Dynein transport: blocks dynein driven cargo transport along microtubules; 3617.4 mouse cells, GR-EGFP nuclear translocation imaging; test concentration mostly 20 µM; stimulated with dexamethasone, 1 µM; active compounds read low; z-score, hits read low; 0.47% of 220,000 active; AID 1381;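 active means plate z-score of nuclear minus cytoplasmic receptor signal below a set negative limit, without overly bright fluorescence or cell loss, cut at about -3.5 in these data, passing the limit was not always enough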;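 further: z-score of nuclear minus cytoplasmic ring GR-EGFP intensity difference per well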
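Buffer or medium: tet-free medium with charcoal-stripped serum / Also added: dexamethasone agonist, 1.0 µM final, for 30 min / Timing: induction 48 h, compound 1 h, agonist 30 min / Measured by: high-content fluorescence imaging after fixation / Read-out: nuclear-to-cytoplasmic GR-EGFP distribution per well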
PERK inh: human PERK inhibition, primary cell-based screen; 0.17% of 220,000 active; inhibition, % at 5.6 µM; AID 1416; CHO PERK-DD fusion, SEAP luminescence translation reporter;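 active means inhibition above the mean inhibition of all tested compounds plus 3 SD, set separately per screening campaign, cut at about 2.9% in these data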;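 further: PERK kinase domain activated by AP20187 dimerizer at 100 nM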
INS promoter inh: TRM-6 insulin promoter activity inhibition; TRM-6 cells (human fetal islet line), insulin promoter-eGFP reporter, imaging; reporter expression induced with tamoxifen; inhibition, % at 2 µM; 0.9% of 130,000 active; AID 1273;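 active means inhibition above the mean plus 3 SD, with well images judged a real hit on visual review, cut at about 60% in these data, passing the limit was not always enough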
Autophagy mod: modulators of autophagy | MEF GFP-LC3 puncta imaging; test concentration mostly 10 µM | calls only at 10 µM (by protocol) | 0.98% of 190,000 active | AID 463193;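 active means percentage of spot-positive cells more than 3 SD above its plate mean, without a fluorescence outlier flag or 80% toxicity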
Hits are given with their value; i = inactive; nt = not tested or not shown; + = active, no number.

SMILES	Insulin prom up	Dynein transport	PERK inh	INS promoter inh	Autophagy mod
CN(C)c1ccc(/C=N/NC(=O)CN(c2ccccc2Cl)S(C)(=O)=O)cc1Br	3.6	i	i	i	i
COc1ccccc1NC(=O)C(C)NS(=O)(=O)c1ccc(Cl)cc1 (stereo not given)	i	i	i	nt	i
O=S(=O)(N1CCOCC1)n1c(Cc2ccccc2)nc2ccccc21	i	i	i	70.4	i
Cc1cc(Cl)ccc1OCCCC(=O)NCCN1C(=O)S/C(=C\c2cccnc2)C1=O	i	i	i	i	i
Cc1cccc(C)c1NC(=O)COC(=O)COc1ccc2c(C)cc(=O)oc2c1	i	i	i	60	i
Oc1c(/C=N/Nc2cccc3cccnc23)ccc2ccccc12	i	i	i	73.3	i
O=C(COc1ncnc2ccccc12)NCC1CCCO1 (stereo not given)	i	i	i	nt	+
Cc1cccc(C(C)C)c1NC(=O)COC(=O)Cc1ccsc1	i	i	i	nt	i
Cc1c(C#N)c(O)n(CCO)c(=O)c1N=Nc1ccc(S(N)(=O)=O)cc1	nt	i	i	i	i
O=C(CO/N=C/c1cccc([N+](=O)[O-])c1)Nc1ccc2ccccc2c1	i	i	i	i	i
Cc1cc(C(=O)NCc2ccccc2)c(=O)[nH]c1C	i	i	i	73	i
COc1ccc(OC)c(NS(=O)(=O)c2ccc(N3CCCC3=O)cc2)c1	i	i	i	nt	+
Cc1c(C(=O)OCC(=O)NCc2ccc3c(c2)OCO3)cccc1[N+](=O)[O-]	i	i	i	i	i
CC(C)NC(=O)NC(=O)COC(=O)c1cccc(S(=O)(=O)N2CCCCC2)c1	4.6	i	i	i	i
Cc1nc2sc(C(=O)OC(C)C)c(N)c2c(C)c1C	i	i	i	100	i
OCCNc1c2ccccc2nc2ccccc12	i	i	i	nt	i
Cc1ccc(C(=O)c2cc([N+](=O)[O-])ccc2N2CCCCC2)cc1	i	i	i	nt	i
c1ccc(-c2csc3ncnc(NCCN4CCOCC4)c23)cc1	nt	i	i	81.2	i
Cc1ccc(OCC(=O)Nc2ccc(Cl)cc2)c(-n2nc3ccccc3n2)c1	i	i	i	i	+
Cc1ccc(-c2csc3ncnc(NCCN4CCOCC4)c23)cc1	i	i	i	i	i
CCOc1ccc(N(CC(=O)NC2CCCC2)S(=O)(=O)c2c(C)[nH]c(=O)[nH]c2=O)cc1	i	i	i	nt	nt
COCCNCC#CCOc1ccc(OC)cc1	i	i	i	i	i
COc1ccc(OC)c(NC(=O)c2sc3nc(Cc4ccccc4)cc(C(F)(F)F)c3c2N)c1	i	i	i	i	+
COC(=O)c1[nH]c2cccc(OC)c2c1NC(=O)CN1CCN(c2cccc(OC)c2)C(C)C1 (stereo not given)	i	i	i	i	i
COc1cc2c(cc1NC(=O)Cc1ccc(C)cc1)oc1ccccc12	nt	i	i	i	i
SMILES	Insulin prom up	Dynein transport	PERK inh	INS promoter inh	Autophagy mod
Cc1nn(-c2ccc(Cl)cc2)c(=O)c2ccccc12	i	i	i	nt	i
Cc1cc(C)c2cc3c(N)c(C(=O)Nc4c(C)[nH]c(=O)[nH]c4=O)sc3nc2c1	i	i	i	i	+
COc1ccc(-c2c3c(=O)n(C)c(=O)n(C)c3cn2Cc2ccccn2)cc1	i	i	i	i	i
CCN(CC)c1cc(C)c2cc(NC(=O)c3cccs3)ccc2n1	i	i	i	i	+
COc1cc(OC)c(OC)cc1/C=N/NC(=S)NCCN1CCOCC1	i	i	i	nt	+
CS(=O)(=O)N(CC(=O)N/N=C/c1ccc(OCC(=O)N2CCOCC2)cc1)c1ccccc1Cl	i	i	i	i	i
O=C1Nc2ccc(F)cc2C12Nc1ccccc1-c1nnc(SCc3ccccc3)nc1O2 (stereo not given)	nt	i	i	75.0	i
CCOC(=O)CNNC(=O)Nc1ccc(Cl)c(Cl)c1	i	i	i	75.0	i
CCCNc1c(F)c(F)c2c(C)c3ccccc3nc2c1F	nt	i	i	i	+
O=C(CN1C(=O)CSc2ccc(S(=O)(=O)N3CCOCC3)cc21)NCc1cccnc1	i	i	i	i	i
CCN(CC)CCCNc1nc2cc(OC)c(OC)cc2c2nc(-c3cccnc3)nn12	i	i	i	i	i
CCOC(=O)c1[nH]c2ccccc2c1NC(=S)Nc1ccccc1C	i	i	i	i	i
COC(=O)CC1C(=O)NCCN1C(=O)CSc1nc2ccccc2s1 (stereo not given)	i	i	i	nt	i
O=[N+]([O-])c1ccc(S(=O)(=O)CC2CSc3nc4ccccc4n32)cc1 (stereo not given)	i	i	i	i	i

Source: PubChem BioAssay
